≈ marks a conversion by molar mass, not a printed value.
Legend:
Format in all cases: functional
Enterococcus faecalis [1] = assay: Antibacterial activity against Enterococcus faecalis ATCC 29212 assessed as inhibition of biofilm formation after 24 hrs by CLSI method
Method in brief: (§1)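 Modified Calgary pin-lid device. Inoculum of 7 log10 CFU/ml was prepared by direct colony suspension from 24-h TSA growth. Biofilm grew on pins for 24 h at 35°C on a rocking table in TSB with 1% glucose and 2% NaCl. Pins were rinsed three times in PBS and exposed 24 h at 35°C to serial antibiotic dilutions. MBIC is the last well without visible growth. Quadruplicate.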

Staphylococcus aureus [2] = assay: Antibacterial activity against methicillin-susceptible Staphylococcus aureus L2 assessed as inhibition of biofilm formation after 24 hrs by CLSI method; method in brief: as §1
Staphylococcus aureus [3] = assay: Antibacterial activity against methicillin-resistant Staphylococcus aureus by broth microdilution method
Staphylococcus aureus [4] = assay: Antibacterial activity against Staphylococcus aureus ATCC 35556 assessed as inhibition of biofilm formation after 24 hrs by CLSI method; method in brief: as §1
[5] = system: Staphylococcus epidermidis; assay: Antibacterial activity against Staphylococcus epidermidis RP62A assessed as inhibition of biofilm formation after 24 hrs by CLSI method; method in brief: as §1
Enterococcus faecalis [6] = assay: Antibacterial activity against Enterococcus faecalis ATCC 29212 after 24 hrs by CLSI method; conditions: ATCC 29212, 24 h
Method in brief: (§2)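 Conventional MIC determined in duplicate following CLSI dilution guidelines, with cultures incubated at 35°C.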

Staphylococcus aureus [7] = assay: Antibacterial activity against methicillin-susceptible Staphylococcus aureus L2 assessed as induction of biofilm eradication after 24 hrs by CLSI method
Method in brief: (§3)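 Pin-lid biofilms were grown 24 h at 35°C in TSB with 1% glucose and 2% NaCl (7 log10 CFU/ml start), rinsed in PBS, and exposed 24 h at 35°C to serial antibiotic dilutions. Pin bacteria were dispersed by sonication and vortexing. Counts were plated in duplicate on TSA (detection limit 2.4 CFU/ml) or read as turbidity at 570 nm. Quadruplicate.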

[8] = system: Staphylococcus epidermidis; assay: Antibacterial activity against Staphylococcus epidermidis RP62A assessed as induction of biofilm eradication after 24 hrs by CLSI method; method in brief: as §3
[9] = system: Staphylococcus epidermidis; assay: Antibacterial activity against slime-negative Staphylococcus epidermidis M7 after 24 hrs by CLSI method; conditions: M7, 24 h
Staphylococcus aureus [10] = assay: Antibacterial activity against methicillin-resistant Staphylococcus aureus L83 after 24 hrs by CLSI method; conditions: L83, 24 h; method in brief: as §2
[11] = system: Staphylococcus epidermidis; assay: Antibacterial activity against slime-negative Staphylococcus epidermidis M7 assessed as induction of biofilm eradication after 24 hrs by CLSI method; method in brief: as §3
Staphylococcus aureus [12] = assay: Antibacterial activity against Staphylococcus aureus ATCC 35556 after 24 hrs by CLSI method; conditions: ATCC 35556, 24 h; method in brief: as §2
[13] = system: Staphylococcus epidermidis; assay: Antibacterial activity against slime-negative Staphylococcus epidermidis M7 assessed as inhibition of biofilm formation after 24 hrs by CLSI method; method in brief: as §1
Enterococcus faecalis [14] = assay: Antibacterial activity against Enterococcus faecalis ATCC 29212 assessed as induction of biofilm eradication after 24 hrs by CLSI method; method in brief: as §3
Staphylococcus aureus [15] = assay: Antibacterial activity against Staphylococcus aureus ATCC 35556 assessed as induction of biofilm eradication after 24 hrs by CLSI method; method in brief: as §3
[16] = system: Staphylococcus epidermidis; assay: Antibacterial activity against Staphylococcus epidermidis RP62A after 24 hrs by CLSI method
Staphylococcus aureus [17] = assay: Antibacterial activity against methicillin-susceptible Staphylococcus aureus L2 after 24 hrs by CLSI method; conditions: L2, 24 h; method in brief: as §2
Staphylococcus aureus [18] = assay: Antibacterial activity against methicillin-resistant Staphylococcus aureus L32 after 24 hrs by CLSI method; conditions: L32, 24 h; method in brief: as §2
Staphylococcus aureus [19] = assay: Antibacterial activity against methicillin-resistant Staphylococcus aureus L32 assessed as induction of biofilm eradication after 24 hrs by CLSI method; method in brief: as §3
Staphylococcus aureus [20] = assay: Antibacterial activity against methicillin-resistant Staphylococcus aureus L83 assessed as inhibition of biofilm formation after 24 hrs by CLSI method; method in brief: as §1
Staphylococcus aureus [21] = assay: Antibacterial activity against methicillin-resistant Staphylococcus aureus L32 assessed as inhibition of biofilm formation after 24 hrs by CLSI method; method in brief: as §1
Staphylococcus aureus [22] = assay: Antibacterial activity against methicillin-resistant Staphylococcus aureus L83 assessed as induction of biofilm eradication after 24 hrs by CLSI method; method in brief: as §3

Row | SMILES | MBIC (Enterococcus faecalis [1]) | MBIC (Staphylococcus aureus [2]) | MBIC (Staphylococcus aureus [4]) | MBIC [5] | MBC (Enterococcus faecalis [6]) | MIC (Enterococcus faecalis [6]) | MBEC (Staphylococcus aureus [7]) | MBEC [8] | MBC (Staphylococcus aureus [10]) | MBEC [11] | MBC (Staphylococcus aureus [12]) | MBIC [13] | MBEC (Enterococcus faecalis [14]) | MBEC (Staphylococcus aureus [15]) | MBC [16] | MBC (Staphylococcus aureus [17]) | MBC (Staphylococcus aureus [18]) | MBEC (Staphylococcus aureus [19]) | also measured
1 | CCCCCCCCCCNCCN[C@@]1(C)C[C@H](O[C@H]2[C@H](Oc3c4cc5cc3Oc3ccc(cc3Cl)[C@@H](O)[C@@H](NC(=O)[C@@H](CC(C)C)NC)C(=O)N[C@@H](CC(N)=O)C(=O)N[C@H]5C(=O)N[C@H]3C(=O)N[C@H](C(=O)N[C@H](C(=O)O)c5cc(O)c(CNCP(=O)(O)O)c(O)c5-c5cc3ccc5O)[C@H](O)c3ccc(c(Cl)c3)O4)O[C@H](CO)[C@@H](O)[C@@H]2O)O[C@@H](C)[C@H]1O [TELAVANCIN] | 1 µg/mL | 1 µg/mL | 0.25 µg/mL | 0.5 µg/mL | 1 µg/mL (≈ 0.57 µM) | 0.25 µg/mL (≈ 0.142 µM) | 1 µg/mL | 1 µg/mL | 0.125 µg/mL (≈ 0.0712 µM) | 0.5 µg/mL | 0.25 µg/mL (≈ 0.142 µM) | 0.5 µg/mL | 1 µg/mL | 0.125 µg/mL | 0.125 µg/mL (≈ 0.0712 µM) | 0.125 µg/mL (≈ 0.0712 µM) | 0.125 µg/mL (≈ 0.0712 µM) | 2 µg/mL | MIC (Staphylococcus aureus [3]): 0.06 µg/mL (≈ 0.0342 µM); MBC [9]: 0.125 µg/mL (≈ 0.0712 µM); MIC [9]: 0.125 µg/mL (≈ 0.0712 µM); MIC (Staphylococcus aureus [10]): 0.06 µg/mL (≈ 0.0342 µM); MIC (Staphylococcus aureus [12]): 0.06 µg/mL (≈ 0.0342 µM); MIC [16]: 0.125 µg/mL (≈ 0.0712 µM); MIC (Staphylococcus aureus [17]): 0.06 µg/mL (≈ 0.0342 µM); MIC (Staphylococcus aureus [18]): 0.03 µg/mL (≈ 0.0171 µM)
2 | CN[C@H](CC(C)C)C(=O)N[C@H]1C(=O)N[C@@H](CC(N)=O)C(=O)N[C@H]2C(=O)N[C@H]3C(=O)N[C@H](C(=O)N[C@H](C(=O)O)c4cc(O)cc(O)c4-c4cc3ccc4O)[C@H](O)c3ccc(c(Cl)c3)Oc3cc2cc(c3O[C@@H]2O[C@H](CO)[C@@H](O)[C@H](O)[C@H]2O[C@H]2C[C@](C)(N)[C@H](O)[C@H](C)O2)Oc2ccc(cc2Cl)[C@H]1O [VANCOMYCIN] | 16 µg/mL | 16 µg/mL | 16 µg/mL | 4 µg/mL | 16 µg/mL (≈ 11 µM) | 2 µg/mL (≈ 1.38 µM) | >256 µg/mL | 4 µg/mL | 2 µg/mL (≈ 1.38 µM) | 2 µg/mL | 2 µg/mL (≈ 1.38 µM) | 8 µg/mL | >256 µg/mL | >256 µg/mL | 2 µg/mL (≈ 1.38 µM) | 2 µg/mL (≈ 1.38 µM) | 2 µg/mL (≈ 1.38 µM) | >256 µg/mL | MBIC (Staphylococcus aureus [20]): 4 µg/mL; MBIC (Staphylococcus aureus [21]): 8 µg/mL; MBEC (Staphylococcus aureus [22]): >256 µg/mL

Reference: ChEMBL document CHEMBL1649538 (2009)
